Assay outcomes (PubChem BioAssay)
Rows were chosen to be rich in hits. Some 2.5% of all compounds tested hit in one or more screens of this group.
SENP1 inh = SENP1 (human) catalytic domain inhibition; AID 624204; Q9P0U3; inhibition, % at 10 µM; hit rate 0.21% among 360,000; recombinant SENP1 catalytic domain, CyPet-SUMO1-YPet FRET cleavage;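 active = inhibition at least 30% at 10 µM, raw YFP signal under a set limit, fluorescence ratio 0.5 to 1.5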
Target sequence (Q9P0U3 419-644 limits assumed): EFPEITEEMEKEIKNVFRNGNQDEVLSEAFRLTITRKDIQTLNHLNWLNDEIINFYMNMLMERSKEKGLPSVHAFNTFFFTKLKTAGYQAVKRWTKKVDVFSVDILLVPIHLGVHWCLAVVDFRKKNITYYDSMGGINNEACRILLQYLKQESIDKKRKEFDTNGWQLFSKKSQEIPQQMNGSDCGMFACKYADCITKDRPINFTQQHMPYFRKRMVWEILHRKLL
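Assay system: hSENP1 catalytic domain, recombinant. Amount: SENP1 enzyme, 20 pM final. Schedule: 50 min reaction, RT, dark. Technique: FRET, CFP and YFP emission. Control set: no-enzyme wells low, DMSO-plus-enzyme wells high control.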
SENP7 block = blocks the human protease SENP7 | AID 434973 | inhibition, % at 5 µM | Q9BQF6 | recombinant SENP7, Z-RLRGG-aminoluciferin luminescence, 40 min | hit rate 1.5% among 330,000;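 active = inhibition above about 50% at the single test dose, limit read from the data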
SENP6 block = blocks the human protease SENP6; Recombinant SENP6 catalytic domain, aminoluciferin luminescence; inhibition, % at 10 µM; hit rate 1.8% among 330,000;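 active = inhibition above about 50% at the single tested dose, limit read from the data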
SENP8 block-1 = blocks human SENP8 cleavage of Nedd8 substrate. hit rate 0.64% among 360,000. Q96LD8. inhibition, % at 20 µM. AID 602440. recombinant SENP8, Nedd8 substrate fluorescence; in the data active = inhibition mostly above about 40%, no sharp cut-off; inactive = mostly below about 27%
Target sequence (Q96LD8 whole entry, looked up): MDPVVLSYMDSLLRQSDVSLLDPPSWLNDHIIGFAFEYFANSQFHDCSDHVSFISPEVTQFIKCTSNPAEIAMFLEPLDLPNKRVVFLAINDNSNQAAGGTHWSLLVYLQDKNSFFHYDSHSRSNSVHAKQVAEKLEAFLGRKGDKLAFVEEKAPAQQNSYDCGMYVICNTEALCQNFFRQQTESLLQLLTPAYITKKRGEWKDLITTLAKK
SENP8 block-2 = inhibitors of human SENP8 protease. AID 2540. purified SENP8, Z-RLRGG-aminoluciferin cleavage, luminescence. hit rate 1.2% among 330,000. inhibition, % at 10 µM. Q96LD8; in the data active = inhibition above about 50%
SENP8 confirm = confirmation of human SENP8 protease inhibitors; Recombinant SENP8, Z-RLRGG-aminoluciferin luminescence, 60 min; shares compounds with SENP7 block; inhibition, % at 12.5 µM; hit rate 40% among 6,200;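 active = mean inhibition across replicates above about 50%, limit read from the data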
SENP6 confirm = human SENP6 inhibition, confirmed. shares compounds with SENP7 block. recombinant SENP6, Z-RLRGG-aminoluciferin luminescence. inhibition, % at 12.5 µM. hit rate 58% among 6,200. AID 488915
SENP7 conf = human SENP7 inhibition, confirmed; shares compounds with SENP7 block; hit rate 69% among 6,200; recombinant SENP7, Z-RLRGG-aminoluciferin luminescence, 40 min; inhibition, % at 12.5 µM
Casp3 select = inhibits human caspase-3 in SENP selectivity test; shares compounds with SENP7 block; purified caspase-3, Z-DEVD-aminoluciferin luminescence, 60 min; inhibition, % at 12.5 µM; hit rate 60% among 6,200;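 active = mean inhibition above about 50%, limit read from the data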
Luc interf = interferes with luciferase luminescence in SENP counter-screen | shares compounds with SENP7 block | Pre-incubated SENP8/Z-RLRGG-aminoluciferin, luciferase luminescence interference | inhibition, % at 12.5 µM | hit rate 39% among 6,200;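 active = mean inhibition above about 50% when retested at one dose, limit read from the data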
A number is an active result.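 Rule for the calls, unless noted: active = mean inhibition above about 50% in the one-dose retest (limit read from the data); inactive = the rest.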

How did Cc1cccc(-c2cc3c(nn2)-c2ccccc2C3=O)c1 do in these assays?
SENP1 inh: inactive; SENP7 block: 99.6; SENP6 block: 89.6; SENP8 block-1: inactive; SENP8 block-2: 95.3; SENP8 confirm: inactive; SENP6 confirm: 74.5; SENP7 conf: 88.3; Casp3 select: 83.0; Luc interf: inactive

How did COc1ccc(C)cc1NC(=O)C1CCCN(S(=O)(=O)c2cccnc2)C1 (stereo not given) do in these assays?
SENP1 inh: inactive; SENP7 block: inactive; SENP6 block: inactive; SENP8 block-1: inactive; SENP8 block-2: 60; SENP8 confirm: inactive; SENP6 confirm: inactive; SENP7 conf: inactive; Casp3 select: inactive; Luc interf: inactive

How did CC1=C(C)CC(C(=O)NCc2cccc(Cl)c2)C(C(=O)O)C1 (stereo not given) do in these assays?
SENP1 inh: inactive; SENP7 block: inactive; SENP6 block: inactive; SENP8 block-1: inactive; SENP8 block-2: inactive

Results for COc1cccc(-c2nnc(-c3ccc(C)o3)o2)c1 ?
SENP1 inh: inactive; SENP7 block: 56; SENP6 block: inactive; SENP8 block-1: inactive; SENP8 block-2: inactive; SENP8 confirm: 62; SENP6 confirm: 64; SENP7 conf: 89; Casp3 select: 82; Luc interf: 74

How did O=C(N/N=C/c1ccc(Br)s1)c1ccco1 do in these assays?
SENP1 inh: inactive; SENP7 block: inactive; SENP6 block: inactive; SENP8 block-1: inactive; SENP8 block-2: inactive

Results for Cc1ccccc1-c1nnc(SCc2ccccc2F)o1 ?
SENP1 inh: inactive; SENP7 block: inactive; SENP6 block: 57; SENP8 block-1: inactive; SENP8 block-2: inactive; SENP8 confirm: inactive; SENP6 confirm: inactive; SENP7 conf: 73; Casp3 select: inactive; Luc interf: inactive

Results for Cc1ccc(C)c(C(O)c2ncc(-c3ccccc3Cl)[nH]2)c1 (stereo not given) ?
SENP1 inh: inactive; SENP8 block-1: inactive

How did O=C(Nc1ccc2c(c1)[C@H]1C[C@@H](CC(=O)N3CCOCC3)O[C@@H](CO)[C@H]1O2)C1CCOCC1 do in these assays?
SENP1 inh: inactive; SENP8 block-1: inactive

What do the screens show for `Cc1[nH]n(C(N)=S)c(=O)c1N=Nc1ccc(Br)cc1`?
SENP1 inh: inactive; SENP7 block: 82; SENP6 block: 93; SENP8 block-1: inactive; SENP8 block-2: 92; SENP8 confirm: inactive; SENP6 confirm: inactive; SENP7 conf: inactive; Casp3 select: inactive; Luc interf: inactive

How did O=[N+]([O-])c1ccc(-c2nc3ccc([N+](=O)[O-])cc3[nH]2)cc1 do in these assays?
SENP1 inh: inactive; SENP7 block: 76; SENP6 block: 85; SENP8 block-1: inactive; SENP8 block-2: 68; SENP8 confirm: inactive; SENP6 confirm: inactive; SENP7 conf: 58; Casp3 select: inactive; Luc interf: 50

Results for Cc1cccc(Nc2nc(-c3ccccn3)cs2)n1 ?
SENP1 inh: inactive; SENP7 block: 79; SENP6 block: 76; SENP8 block-1: inactive; SENP8 block-2: 70; SENP8 confirm: inactive; SENP6 confirm: 78; SENP7 conf: 95; Casp3 select: 74; Luc interf: 86

Results for COCCOC(=O)CSc1ncccc1-c1nc2cc(C)c(C)cc2[nH]1 ?
SENP1 inh: inactive; SENP7 block: 95.3; SENP6 block: inactive; SENP8 block-1: inactive; SENP8 block-2: 92.8; SENP8 confirm: 93.4; SENP6 confirm: 95.6; SENP7 conf: 102.1; Casp3 select: 96.3; Luc interf: 95.5

Results for CCn1c(N2CCN(C(c3ccccc3)c3ccccc3)CC2)nc2c1c(=O)[nH]c(=O)n2C ?
SENP1 inh: inactive; SENP8 block-1: inactive

What do the screens show for `O=[N+]([O-])c1cccc(-c2nnc(-c3ccccc3)o2)c1`?
SENP1 inh: inactive; SENP7 block: inactive; SENP6 block: inactive; SENP8 block-1: inactive; SENP8 block-2: inactive
